Measurements from ChEMBL document CHEMBL2057101, “Fluorocyclines. 2. Optimization of the C-9 side-chain for antibacterial activity and oral efficacy” (J Med Chem, 2012).
≈ marks a conversion by molar mass, not a printed value.

Experiments:
Staphylococcus aureus [1] = assay: Antibacterial activity against tetracycline-resistant Staphylococcus aureus isolate SA161 expressing TetM gene; assay type: functional
Procedure, shortened: (§1)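 Broth microdilution MIC following CLSI methods in cation-adjusted Mueller Hinton broth, prepared fresh and held at 4 °C before testing. Defibrinated horse blood added to the medium where appropriate. Runs accepted when quality control ranges for comparator antibiotics and ATCC QC strains were met.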

Staphylococcus aureus [2] = assay: Antibacterial activity against tetracycline-resistant Staphylococcus aureus isolate SA158 expressing TetK gene; assay type: functional
Streptococcus pneumoniae [3] = assay: Antibacterial activity against tetracycline-resistant Streptococcus pneumoniae isolate 160 expressing tetM gene; assay type: functional
Staphylococcus aureus [4] = assay: Antibacterial activity against Staphylococcus aureus ATCC 13709 infected in CD-1 mouse assessed as increase in survival at 3 mg/kg, iv administered as single dose 1 hr post infection measured after 48 hrs post infection; assay type: functional
Procedure, shortened: (§2)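 Mouse septicemia screen: S. aureus grown to log phase, diluted in 5% mucin to give 90% mortality within 48 h, inoculum 1.98 × 10⁶ CFU/mouse, 0.5 mL intraperitoneal into female CD-1 mice (18−20 g). Six mice per group. Single 30 mg/kg oral gavage or 3 mg/kg IV dose 1 h post infection. Infection controls received sterile water vehicle. Survival recorded at 48 h.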

Staphylococcus aureus [5] = assay: Antibacterial activity against tetracycline-susceptible Staphylococcus aureus ATCC 13709 Smith isolate SA100; assay type: functional; procedure, shortened: as §1
Escherichia coli [6] = assay: Antibacterial activity against Escherichia coli ATCC 25922 isolate 107; assay type: functional
Procedure, shortened: (§3)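 MIC by broth microdilution in liquid medium per CLSI, in cation-adjusted Mueller Hinton broth made fresh and held at 4 °C before testing. Horse blood (defibrinated) added to the medium where appropriate. Runs were accepted only when the comparator antibiotics and ATCC QC strains fell within their recommended ranges.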

Escherichia coli [7] = assay: Antibacterial activity against Escherichia coli isolate EC155 expressing tetA gene; assay type: functional; procedure, shortened: as §3
Klebsiella pneumoniae = assay: Antibacterial activity against Klebsiella pneumoniae ATCC 13883; assay type: functional; procedure, shortened: as §3
Staphylococcus aureus [8] = assay: Antibacterial activity against Staphylococcus aureus ATCC 13709 infected in CD-1 mouse assessed as increase in survival at 30 mg/kg, po administered as single dose 1 hr post infection measured after 48 hrs post infection; assay type: functional; procedure, shortened: as §2
Streptococcus pneumoniae [9] = assay: Antibacterial activity against Streptococcus pneumoniae ATCC 49619 isolate 106; assay type: functional; procedure, shortened: as §3
Staphylococcus aureus [10] = assay: Antibacterial activity against Staphylococcus aureus ATCC 13709 infected in po dosed CD-1 mouse assessed as increase in survival administered as single dose 1 hr post infection measured after 48 hrs post infection; assay type: functional; details: ATCC 13709, po, read-out: PD50
Haemophilus influenzae = assay: Antibacterial activity against Haemophilus influenzae 551; assay type: functional; procedure, shortened: as §3
[11] = Oral bioavailability in rat; assay type: ADME, organism-based; details: in vivo
Staphylococcus aureus [12] = assay: Antibacterial activity against methicillin-resistant Staphylococcus aureus VL-137; assay type: functional; procedure, shortened: as §1
Moraxella catarrhalis = assay: Antibacterial activity against Moraxella catarrhalis; assay type: functional; procedure, shortened: as §3
Streptococcus pneumoniae [13] = assay: Antibacterial activity against Streptococcus pneumoniae SPN160; assay type: functional; procedure, shortened: as §1
Acinetobacter baumannii = assay: Antibacterial activity against Acinetobacter baumannii; assay type: functional; procedure, shortened: as §3
Streptococcus pyogenes = assay: Antibacterial activity against Streptococcus pyogenes; assay type: functional; procedure, shortened: as §3

Structure (SMILES)	MIC (Staphylococcus aureus [1]) [µg/mL]	MIC (Staphylococcus aureus [2]) [µg/mL]	MIC (Streptococcus pneumoniae [3]) [µg/mL]	survival at 3 mg/kg (Staphylococcus aureus [4]) [%]	MIC (Staphylococcus aureus [5]) [µg/mL]	MIC (Escherichia coli [6]) [µg/mL]	MIC (Escherichia coli [7]) [µg/mL]	MIC (Klebsiella pneumoniae) [µg/mL]	survival at 30 mg/kg (Staphylococcus aureus [8]) [%]	MIC (Streptococcus pneumoniae [9]) [µg/mL]	ED50 (Staphylococcus aureus [10]) [mg/kg]	further results
CN(C)[C@@H]1C(O)=C(C(N)=O)C(=O)[C@@]2(O)C(O)=C3C(=O)c4c(O)c(NC(=O)[C@@H]5C[C@H](F)CN5C)cc(F)c4C[C@H]3C[C@@H]12	0.5 (≈ 0.867 µM)	0.063 (≈ 0.109 µM)	0.016 (≈ 0.0278 µM)	83	0.13 (≈ 0.225 µM)	2 (≈ 3.47 µM)	> 32	16 (≈ 27.8 µM)	33	0.016 (≈ 0.0278 µM)		
CC(C)CCNc1cc(F)c2c(c1O)C(=O)C1=C(O)[C@]3(O)C(=O)C(C(N)=O)=C(O)[C@@H](N(C)C)[C@@H]3C[C@@H]1C2	0.5 (≈ 0.966 µM)	0.13 (≈ 0.251 µM)	4 (≈ 7.73 µM)	17	0.25 (≈ 0.483 µM)	> 32	> 32	> 32	33	2 (≈ 3.86 µM)	> 60	
CN(C)[C@@H]1C(O)=C(C(N)=O)C(=O)[C@@]2(O)C(O)=C3C(=O)c4c(O)c(NC(=O)[C@@H]5CCN5C)cc(F)c4C[C@H]3C[C@@H]12	0.016 (≈ 0.0294 µM)	0.016 (≈ 0.0294 µM)	0.016 (≈ 0.0294 µM)	100	0.016 (≈ 0.0294 µM)	0.016 (≈ 0.0294 µM)	1 (≈ 1.84 µM)	0.063 (≈ 0.116 µM)	83	0.016 (≈ 0.0294 µM)	14.3	MIC50 (Haemophilus influenzae): 0.063 µg/mL (≈ 0.116 µM); MIC90 (Haemophilus influenzae): 0.25 µg/mL (≈ 0.459 µM); bioavailability [11]: 4.6%; MIC50 (Staphylococcus aureus [12]): 0.031 µg/mL (≈ 0.0569 µM); MIC90 (Staphylococcus aureus [12]): 1 µg/mL (≈ 1.84 µM); MIC (Moraxella catarrhalis): 0.016 µg/mL (≈ 0.0294 µM); MIC50 (Moraxella catarrhalis): 0.016 µg/mL (≈ 0.0294 µM); MIC90 (Moraxella catarrhalis): 0.016 µg/mL (≈ 0.0294 µM); MIC (Streptococcus pneumoniae [13]): 0.016 µg/mL (≈ 0.0294 µM); MIC50 (Streptococcus pneumoniae [13]): 0.016 µg/mL (≈ 0.0294 µM); MIC90 (Streptococcus pneumoniae [13]): 0.016 µg/mL (≈ 0.0294 µM); MIC50 (Acinetobacter baumannii): 0.13 µg/mL (≈ 0.239 µM); MIC90 (Acinetobacter baumannii): 1 µg/mL (≈ 1.84 µM); MIC (Streptococcus pyogenes): 0.016 µg/mL (≈ 0.0294 µM); MIC50 (Streptococcus pyogenes): 0.016 µg/mL (≈ 0.0294 µM); MIC90 (Streptococcus pyogenes): 0.016 µg/mL (≈ 0.0294 µM)
CN(C)[C@@H]1C(O)=C(C(N)=O)C(=O)[C@@]2(O)C(O)=C3C(=O)c4c(O)c(NC(=O)c5nccs5)cc(F)c4C[C@H]3C[C@@H]12	0.13 (≈ 0.233 µM)	0.063 (≈ 0.113 µM)	4 (≈ 7.16 µM)	17	0.063 (≈ 0.113 µM)	> 32	> 32	> 32	0	2 (≈ 3.58 µM)		
CNC(=O)Nc1cc(F)c2c(c1O)C(=O)C1=C(O)[C@]3(O)C(=O)C(C(N)=O)=C(O)[C@@H](N(C)C)[C@@H]3C[C@@H]1C2	2 (≈ 3.96 µM)	16 (≈ 31.7 µM)	0.5 (≈ 0.991 µM)	83	0.25 (≈ 0.496 µM)	1 (≈ 1.98 µM)	> 32	4 (≈ 7.93 µM)	33	0.031 (≈ 0.0615 µM)	> 30	
CN(C)[C@@H]1C(O)=C(C(N)=O)C(=O)[C@@]2(O)C(O)=C3C(=O)c4c(O)c(NS(C)(=O)=O)cc(F)c4C[C@H]3C[C@@H]12	0.25 (≈ 0.476 µM)	4 (≈ 7.61 µM)	0.016 (≈ 0.0304 µM)	100	0.13 (≈ 0.247 µM)	0.25 (≈ 0.476 µM)	> 32	2 (≈ 3.81 µM)	50	0.016 (≈ 0.0304 µM)	> 30	
C[C@H]1COc2c(N3CCN(C)CC3)c(F)cc3c(=O)c(C(=O)O)cn1c23.C[C@H]1COc2c(N3CCN(C)CC3)c(F)cc3c(=O)c(C(=O)O)cn1c23.O [LEVOFLOXACIN]												MIC (Haemophilus influenzae): 0.016 µg/mL; MIC50 (Haemophilus influenzae): 0.016 µg/mL; MIC90 (Haemophilus influenzae): 0.031 µg/mL; MIC50 (Staphylococcus aureus [12]): 16 µg/mL; MIC90 (Staphylococcus aureus [12]): > 32 µg/mL; MIC50 (Moraxella catarrhalis): 0.031 µg/mL; MIC90 (Moraxella catarrhalis): 0.063 µg/mL; MIC50 (Streptococcus pneumoniae [13]): 1 µg/mL; MIC90 (Streptococcus pneumoniae [13]): 1 µg/mL; MIC50 (Acinetobacter baumannii): 4 µg/mL; MIC90 (Acinetobacter baumannii): 32 µg/mL; MIC50 (Streptococcus pyogenes): 0.5 µg/mL; MIC90 (Streptococcus pyogenes): 2 µg/mL
CN(C)[C@@H]1C(O)=C(C(N)=O)C(=O)[C@@]2(O)C(O)=C3C(=O)c4c(O)c(NC(=O)c5ccccn5)cc(F)c4C[C@H]3C[C@@H]12	0.13 (≈ 0.235 µM)	0.13 (≈ 0.235 µM)	8 (≈ 14.5 µM)	0	0.13 (≈ 0.235 µM)	> 32	> 32	> 32	0	4 (≈ 7.24 µM)	> 30	
CN(C)[C@@H]1C(O)=C(C(N)=O)C(=O)[C@@]2(O)C(O)=C3C(=O)c4c(O)c(NC(=O)[C@@H]5CCCN5)cc(F)c4C[C@H]3C[C@@H]12	0.5 (≈ 0.918 µM)	0.5 (≈ 0.918 µM)	0.016 (≈ 0.0294 µM)	100	0.25 (≈ 0.459 µM)	1 (≈ 1.84 µM)	16 (≈ 29.4 µM)	1 (≈ 1.84 µM)	0	0.016 (≈ 0.0294 µM)		
CCN1CCC[C@H]1C(=O)Nc1cc(F)c2c(c1O)C(=O)C1=C(O)[C@]3(O)C(=O)C(C(N)=O)=C(O)[C@@H](N(C)C)[C@@H]3C[C@@H]1C2	0.13 (≈ 0.227 µM)	0.031 (≈ 0.0541 µM)	≤ 0.016	67	0.031 (≈ 0.0541 µM)	0.13 (≈ 0.227 µM)	4 (≈ 6.99 µM)		40	≤ 0.016		
CN(C)[C@@H]1C(O)=C(C(N)=O)C(=O)[C@@]2(O)C(O)=C3C(=O)c4c(O)c(NCC(C)(C)C)cc(F)c4C[C@H]3C[C@@H]12	2 (≈ 3.86 µM)	0.25 (≈ 0.483 µM)	16 (≈ 30.9 µM)		0.25 (≈ 0.483 µM)	> 32	> 32	> 32		4 (≈ 7.73 µM)		
COc1cccc(C(=O)Nc2cc(F)c3c(c2O)C(=O)C2=C(O)[C@]4(O)C(=O)C(C(N)=O)=C(O)[C@@H](N(C)C)[C@@H]4C[C@@H]2C3)c1	0.25 (≈ 0.43 µM)	0.13 (≈ 0.224 µM)	> 32		0.13 (≈ 0.224 µM)	> 32	> 32	> 32		> 32		
CN(C)[C@@H]1C(O)=C(C(N)=O)C(=O)[C@@]2(O)C(O)=C3C(=O)c4c(O)c(N)cc(F)c4C[C@H]3C[C@@H]12	2 (≈ 4.47 µM)	2 (≈ 4.47 µM)	4 (≈ 8.94 µM)		0.25 (≈ 0.559 µM)	2 (≈ 4.47 µM)	32 (≈ 71.5 µM)	4 (≈ 8.94 µM)		0.25 (≈ 0.559 µM)		
CN(C)[C@@H]1C(O)=C(C(N)=O)C(=O)[C@@]2(O)C(O)=C3C(=O)c4c(O)c(NC(=O)[C@@H]5CCCCN5)cc(F)c4C[C@H]3C[C@@H]12	1 (≈ 1.79 µM)	0.25 (≈ 0.448 µM)	0.063 (≈ 0.113 µM)		0.5 (≈ 0.895 µM)	0.5 (≈ 0.895 µM)	8 (≈ 14.3 µM)	2 (≈ 3.58 µM)		0.031 (≈ 0.0555 µM)		
